Laboratory results published in ChEMBL document CHEMBL1687885, “Ethanesulfohydroxamic acid ester prodrugs of nonsteroidal anti-inflammatory drugs (NSAIDs): synthesis, nitric oxide and nitroxyl release, cyclooxygenase inhibition, anti-inflammatory, and ulcerogenicity index studies” (J Med Chem, 2011).

What was measured:
[1] = Induction of HNO release per mol of compound in 0.6 mL MeOH and 0.2 mL of 1 M NaOH after 2 hr by gas chromatographic analysis; type: physicochemical
Outline: (§1)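 HNO measured indirectly as N2O under anaerobic conditions: compound at 50 mM in 0.6 mL MeOH plus 0.2 mL 1 M NaOH; headspace (0.25 mL) injected at 2 and 24 h onto GC with thermal conductivity detector and Porapak Q column. % based on 2 mol HNO per mol N2O; mean of three experiments.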

[2] = Induction of HNO release per mol of compound in 0.6 mL MeOH and 0.2 mL of 1 M NaOH after 24 hr by gas chromatographic analysis; type: physicochemical; outline: as §1
[3] = Induction of HNO release per mol of compound in 0.6 mL MeOH, 0.2 mL of 1 M NaOH and 100 mM glutathione after 2 hr by gas chromatographic analysis; type: physicochemical
Outline: (§2)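 Compound 50 mM in MeOH-based solvent containing 100 mM glutathione and 250 mM NaOH (25 mM NaOH for some compounds); headspace N2O sampled at 2 and 24 h by GC with thermal conductivity detection. % HNO from 2 mol HNO per mol N2O; mean of three.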

[4] = Induction of HNO release per mol of compound in 0.6 mL MeOH, 0.2 mL of 1 M NaOH and 100 mM glutathione after 24 hr by gas chromatographic analysis; type: physicochemical; outline: as §2
[5] = molecular target: T1, Prostaglandin G/H synthase 1 (Ovis aries, UniProt P05979); test: Inhibition of ovine COX-1
T1 sequence (P05979 whole entry): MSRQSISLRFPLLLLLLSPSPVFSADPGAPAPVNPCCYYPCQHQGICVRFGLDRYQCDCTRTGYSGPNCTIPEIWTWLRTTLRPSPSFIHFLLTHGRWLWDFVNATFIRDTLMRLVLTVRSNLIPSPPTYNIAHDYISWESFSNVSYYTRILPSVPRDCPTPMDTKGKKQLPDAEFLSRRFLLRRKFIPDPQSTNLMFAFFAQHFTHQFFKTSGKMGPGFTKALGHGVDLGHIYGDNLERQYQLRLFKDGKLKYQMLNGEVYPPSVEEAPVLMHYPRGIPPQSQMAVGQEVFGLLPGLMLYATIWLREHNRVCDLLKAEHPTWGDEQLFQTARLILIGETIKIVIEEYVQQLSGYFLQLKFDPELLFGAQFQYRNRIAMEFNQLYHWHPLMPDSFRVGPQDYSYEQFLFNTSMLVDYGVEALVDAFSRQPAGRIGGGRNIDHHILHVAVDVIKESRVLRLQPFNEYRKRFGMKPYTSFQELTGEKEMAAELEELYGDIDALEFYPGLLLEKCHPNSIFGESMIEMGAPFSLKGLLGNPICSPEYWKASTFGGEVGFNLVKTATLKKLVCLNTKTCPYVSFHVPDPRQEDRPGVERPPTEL

[6] = test system: Rattus norvegicus; test: Antiinflammatory activity in po dosed Sprague-Dawley rat assessed as inhibition of carrageenam-induced paw edema administered 1 hr before carrageenan challenge measured after 3 hrs by Plethysmometer; type: functional; details: read-out: ID50 (the source's name)
Outline: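 Male Sprague-Dawley rats (160-180 g), three per group; compounds suspended in water with 1% methyl cellulose given orally at no fewer than three doses (2.8-112 mg/kg range) 1 h before subplantar injection of 0.05 mL 1% carrageenan in 0.9% NaCl into right hind paw. Vehicle-only controls. Paw volume measured by plethysmometer at 0 and 3 h; ID50 from dose-response curve.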

[7] = test system: Rattus norvegicus; test: Ulcerogenic activity in 12 fasting Sprague-Dawley rat assessed as ulcer index at 80 umol/kg, po measured after 6 hrs by magnifier lenses; type: toxicity, organism-based; details: in vivo
Outline: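 Rats fasted (water allowed) 12 h, then given 80 μmol/kg orally suspended in 1.7 mL 1% methylcellulose; vehicle controls. After 6 h, CO2 euthanasia; stomachs opened along greater curvature, rinsed, ulcers counted and measured with magnifier lenses. UI = summed ulcer length (mm) per stomach averaged over n = 3 per group.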

[8] = Chemical stability of the compound in phosphate buffered saline of pH 7.4 assessed as NO release at 50 uM after 1.5 hr by Griess assay; details: buffer, pH 7.4, 1.5 h
[9] = Induction of HNO release per mol of compound in 0.6 mL MeOH and 0.2 mL of 700 mM Tris buffer solution after 2 hr by gas chromatographic analysis
[10] = Induction of HNO release per mol of compound in 0.6 mL MeOH and 0.2 mL of 700 mM Tris buffer solution after 24 hr by gas chromatographic analysis
[11] = Chemical stability of the compound in phosphate buffered containg rat serum of pH 7.4 assessed as NO release at 50 uM after 1.5 hr by Griess assay; details: pH 7.4, 1.5 h
[12] = test system: Rattus norvegicus; test: Antiinflammatory activity in Sprague-Dawley rat assessed as inhibition of carrageenam-induced paw edema at 100 mg/kg, po administered 1 hr before carrageenan challenge measured after 3 hrs by Plethysmometer; type: functional
Outline: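 Male Sprague-Dawley rats (160-180 g), three per group, received the test compound orally as a suspension in water with 1% methyl cellulose. One hour later, 0.05 mL of 1% carrageenan in 0.9% NaCl was injected subcutaneously into the right hind paw plantar skin. Controls received vehicle alone. Paw volume was read at 0 and 3 h, and % inhibition was reported with SEM (n = 3).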

[13] = test system: Rattus norvegicus; test: Antiinflammatory activity in Sprague-Dawley rat assessed as inhibition of carrageenam-induced paw edema at 327 umol/kg, po administered 1 hr before carrageenan challenge measured after 3 hrs by Plethysmometer; type: functional
Outline: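 Male Sprague-Dawley rats (160-180 g), three per group. Test agent was suspended in water with 1% methylcellulose and given orally 1 h before 0.05 mL 1% carrageenan in 0.9% NaCl was injected subcutaneously under the plantar skin of the right hind paw. Controls received vehicle only. Paw volume was measured at 0 and 3 h by plethysmometer. Result is % inhibition of inflammation, n = 3, with SEM.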

SMILES: COc1ccc2c(c1)c(CC(=O)OCCS(=O)(=O)NO)c(C)n2C(=O)c1ccc(Cl)cc1
- Activity [1]: 20%
- Activity [2]: 1%
- Activity [3]: 1%
- Activity [4]: 1%
- IC50 [5]: 77.7 µM
- ED50 [6]: 19.1 µmol/kg
- UI [7]: 0
- Activity [8]: 44.5%
- Activity [9]: 0%
- Activity [10]: 0%
- Activity [11]: 3.2%

SMILES: COc1ccc2cc([C@H](C)C(=O)OCCS(=O)(=O)NO)ccc2c1
- Activity [1]: 24%
- Activity [2]: 23%
- Activity [3]: 2%
- Activity [4]: 4%
- IC50 [5]: 4.5 µM
- ED50 [6]: 11.8 µmol/kg
- Activity [8]: 52.9%
- Activity [9]: 0%
- Activity [10]: 0%
- Activity [11]: 1.3%

SMILES: O=C(Cc1ccccc1)OCCS(=O)(=O)NO
- Activity [1]: 23%
- Activity [2]: 21%
- Activity [3]: 0%
- Activity [4]: 7%
- IC50 [5]: > 100 µM
- inhibition in vivo at 100 mg/kg [12]: 12.4%
- Activity [8]: 54.3%
- Activity [9]: 0%
- Activity [10]: 0%
- Activity [11]: 4.8%

SMILES: CC(C)Cc1ccc(C(C)C(=O)OCCS(=O)(=O)NO)cc1 (configuration not stated)
- Activity [1]: 25%
- Activity [2]: 24%
- Activity [3]: 0%
- Activity [4]: 7%
- IC50 [5]: 1.1 µM
- inhibition in vivo at 327 µmol/kg [13]: 79.5%
- Activity [8]: 46.3%
- Activity [9]: 0%
- Activity [10]: 0%
- Activity [11]: 2.1%

SMILES: CONS(=O)(=O)CCOC(=O)C(C)c1ccc(CC(C)C)cc1 (configuration not stated)
- Activity [1]: 0%
- Activity [2]: 0%
- Activity [3]: 0%
- Activity [4]: 0%
- IC50 [5]: 14.6 µM
- inhibition in vivo at 327 µmol/kg [13]: 78.9%
- Activity [8]: 4.3%
- Activity [9]: 0%
- Activity [10]: 0%
- Activity [11]: 0.9%

SMILES: CCS(=O)(=O)NO [ETHANESULFONYLHYDROXAMIC ACID]
- Activity [1]: 24%
- Activity [2]: 7%
- Activity [3]: 0%
- Activity [4]: 0%
- IC50 [5]: > 100 µM
- Activity [8]: 54.5%
- Activity [9]: 0%
- Activity [10]: 0%
- Activity [11]: 1.4%

SMILES: COc1ccc2c(c1)c(CC(=O)O)c(C)n2C(=O)c1ccc(Cl)cc1 [INDOMETHACIN]
- UI [7]: 64.5

SMILES: COc1ccc2cc([C@H](C)C(=O)O)ccc2c1 [NAPROXEN]
- ED50 [6]: 29.7 µmol/kg
